The record followed here is ChEMBL document CHEMBL1137306, “Evaluation of 3-carboxy-4(1H)-quinolones as inhibitors of human protein kinase CK2” (J Med Chem, 2006).

Test [1] has as its target T1, Casein kinase II (Homo sapiens) (UniProt P67870+P68400+P19784). The test is described as follows: Residual activity of human CK2 at 30 uM. The format is protein-complex assay.
Test [2] has as its target T2, Casein kinase II (Homo sapiens, UniProt P19784+P67870+P68400). The test is described as follows: Inhibition of human CK2. In kind it is protein-complex assay.
For test [3], the target named is Rho-associated protein kinase 1 (Homo sapiens) (UniProt Q13464). The test is described as follows: Residual activity of ROCK1 at 10 uM in presence of 100 uM ATP relative to control.
Test [4] deals with Ribosomal protein S6 kinase alpha-5 (Homo sapiens) (UniProt O75582). The test is described as follows: Residual activity of MSK1 at 10 uM in presence of 100 uM ATP relative to control.
Test [5] addresses Glycogen synthase kinase-3 (Homo sapiens) (UniProt P49840+P49841). The test is described as follows: Residual activity of GSK3 at 10 uM in presence of 100 uM ATP relative to control. In kind it is protein assay.
Test [6] deals with Dual specificity tyrosine-phosphorylation-regulated kinase 1A (Homo sapiens) (UniProt Q13627). The test is described as follows: Residual activity of DYRK1a at 10 uM in presence of 100 uM ATP relative to control.
Test [7] concerns the target Tyrosine-protein kinase Lck (Homo sapiens) (UniProt P06239). The test is described as follows: Residual activity of p56LCK at 10 uM in presence of 100 uM ATP relative to control.
In test [8] the target is Cyclin-dependent kinase 5 (Homo sapiens) (UniProt Q00535). The test is described as follows: Residual activity of CDK5 at 10 uM in presence of 100 uM ATP relative to control.
In test [9] the target is T1, Casein kinase II (Homo sapiens). The test is described as follows: Residual activity of CK2 at 10 uM in presence of 100 uM ATP relative to control. In kind it is protein-complex assay.
The target of test [10] is T2, Casein kinase II. The test is described as follows: Binding affinity to human CK2 in presence of ATP. In kind it is protein-complex assay. Put shortly: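 Ki obtained from Lineweaver-Burk plots of CK2 activity measured at varied ATP and inhibitor concentrations (inhibitor 0 to 0.5 µM). Activity was read by the radiometric phosphocellulose peptide assay.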
Test [11] deals with Mitogen-activated protein kinase 10 (Homo sapiens) (UniProt P53779). The test is described as follows: Residual activity of JNK3 at 10 uM in presence of 100 uM ATP relative to control.

SMILES strings stand for the structures.

T2 sequence (P67870 whole entry): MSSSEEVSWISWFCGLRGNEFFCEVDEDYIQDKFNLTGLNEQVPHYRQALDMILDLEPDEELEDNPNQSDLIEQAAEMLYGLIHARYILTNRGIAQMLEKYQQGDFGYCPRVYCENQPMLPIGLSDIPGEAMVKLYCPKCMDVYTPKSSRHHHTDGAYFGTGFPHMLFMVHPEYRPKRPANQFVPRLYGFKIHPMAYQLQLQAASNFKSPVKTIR
T2 sequence (P68400 whole entry): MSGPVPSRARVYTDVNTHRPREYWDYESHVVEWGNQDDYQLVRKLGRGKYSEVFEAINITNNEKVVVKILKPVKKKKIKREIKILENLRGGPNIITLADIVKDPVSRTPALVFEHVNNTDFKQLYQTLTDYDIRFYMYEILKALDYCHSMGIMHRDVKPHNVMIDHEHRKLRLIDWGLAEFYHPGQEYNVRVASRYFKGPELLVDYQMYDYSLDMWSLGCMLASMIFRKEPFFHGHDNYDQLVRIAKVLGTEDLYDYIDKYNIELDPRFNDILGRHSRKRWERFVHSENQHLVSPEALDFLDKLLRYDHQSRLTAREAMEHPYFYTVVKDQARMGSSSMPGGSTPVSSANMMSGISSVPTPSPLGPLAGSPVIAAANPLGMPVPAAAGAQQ
T2 sequence (P19784 whole entry): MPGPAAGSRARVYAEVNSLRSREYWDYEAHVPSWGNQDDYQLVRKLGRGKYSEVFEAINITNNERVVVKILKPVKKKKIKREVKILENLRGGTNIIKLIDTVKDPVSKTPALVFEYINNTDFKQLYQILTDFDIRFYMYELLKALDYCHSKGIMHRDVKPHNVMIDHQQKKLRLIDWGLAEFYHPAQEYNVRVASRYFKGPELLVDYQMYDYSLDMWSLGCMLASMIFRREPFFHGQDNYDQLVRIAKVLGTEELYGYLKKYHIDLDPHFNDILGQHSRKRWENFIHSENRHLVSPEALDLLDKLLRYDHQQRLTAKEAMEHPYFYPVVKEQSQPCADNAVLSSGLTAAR
Sequence of Rho-associated protein kinase 1 (Homo sapiens) (Q13464 2-1354 limits assumed): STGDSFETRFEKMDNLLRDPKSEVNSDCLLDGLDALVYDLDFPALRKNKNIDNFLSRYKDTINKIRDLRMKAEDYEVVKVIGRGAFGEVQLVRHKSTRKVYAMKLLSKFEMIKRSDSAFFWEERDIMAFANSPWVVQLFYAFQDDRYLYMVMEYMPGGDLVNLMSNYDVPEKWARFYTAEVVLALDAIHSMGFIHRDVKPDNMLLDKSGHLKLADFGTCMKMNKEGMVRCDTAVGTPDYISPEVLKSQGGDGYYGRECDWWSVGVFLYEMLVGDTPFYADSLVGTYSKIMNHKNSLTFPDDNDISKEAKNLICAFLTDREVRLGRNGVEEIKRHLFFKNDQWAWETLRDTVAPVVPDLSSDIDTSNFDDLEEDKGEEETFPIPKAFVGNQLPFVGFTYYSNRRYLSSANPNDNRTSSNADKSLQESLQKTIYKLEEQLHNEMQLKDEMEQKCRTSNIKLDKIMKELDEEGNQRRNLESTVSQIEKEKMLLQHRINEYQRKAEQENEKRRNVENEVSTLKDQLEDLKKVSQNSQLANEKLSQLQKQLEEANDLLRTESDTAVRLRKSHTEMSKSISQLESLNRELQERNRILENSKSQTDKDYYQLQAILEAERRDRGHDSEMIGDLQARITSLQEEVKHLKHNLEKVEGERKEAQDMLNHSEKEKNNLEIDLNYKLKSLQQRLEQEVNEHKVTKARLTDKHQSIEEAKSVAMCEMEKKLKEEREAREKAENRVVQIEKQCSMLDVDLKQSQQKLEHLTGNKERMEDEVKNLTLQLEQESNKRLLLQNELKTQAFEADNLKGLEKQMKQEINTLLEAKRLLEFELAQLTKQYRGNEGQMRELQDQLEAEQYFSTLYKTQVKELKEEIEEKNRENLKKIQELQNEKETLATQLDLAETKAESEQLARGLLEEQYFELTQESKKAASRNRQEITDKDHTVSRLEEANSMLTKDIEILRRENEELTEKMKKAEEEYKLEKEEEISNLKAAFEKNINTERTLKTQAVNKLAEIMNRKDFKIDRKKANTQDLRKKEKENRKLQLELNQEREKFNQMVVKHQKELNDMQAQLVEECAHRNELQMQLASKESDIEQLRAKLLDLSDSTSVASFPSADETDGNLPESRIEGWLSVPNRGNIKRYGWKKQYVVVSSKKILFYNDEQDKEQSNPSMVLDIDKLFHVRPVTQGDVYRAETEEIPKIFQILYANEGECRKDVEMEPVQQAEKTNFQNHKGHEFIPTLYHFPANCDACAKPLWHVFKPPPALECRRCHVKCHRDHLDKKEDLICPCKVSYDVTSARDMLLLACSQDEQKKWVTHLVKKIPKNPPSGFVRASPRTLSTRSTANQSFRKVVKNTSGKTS
Sequence of Ribosomal protein S6 kinase alpha-5 (Homo sapiens) (O75582 whole entry, looked up): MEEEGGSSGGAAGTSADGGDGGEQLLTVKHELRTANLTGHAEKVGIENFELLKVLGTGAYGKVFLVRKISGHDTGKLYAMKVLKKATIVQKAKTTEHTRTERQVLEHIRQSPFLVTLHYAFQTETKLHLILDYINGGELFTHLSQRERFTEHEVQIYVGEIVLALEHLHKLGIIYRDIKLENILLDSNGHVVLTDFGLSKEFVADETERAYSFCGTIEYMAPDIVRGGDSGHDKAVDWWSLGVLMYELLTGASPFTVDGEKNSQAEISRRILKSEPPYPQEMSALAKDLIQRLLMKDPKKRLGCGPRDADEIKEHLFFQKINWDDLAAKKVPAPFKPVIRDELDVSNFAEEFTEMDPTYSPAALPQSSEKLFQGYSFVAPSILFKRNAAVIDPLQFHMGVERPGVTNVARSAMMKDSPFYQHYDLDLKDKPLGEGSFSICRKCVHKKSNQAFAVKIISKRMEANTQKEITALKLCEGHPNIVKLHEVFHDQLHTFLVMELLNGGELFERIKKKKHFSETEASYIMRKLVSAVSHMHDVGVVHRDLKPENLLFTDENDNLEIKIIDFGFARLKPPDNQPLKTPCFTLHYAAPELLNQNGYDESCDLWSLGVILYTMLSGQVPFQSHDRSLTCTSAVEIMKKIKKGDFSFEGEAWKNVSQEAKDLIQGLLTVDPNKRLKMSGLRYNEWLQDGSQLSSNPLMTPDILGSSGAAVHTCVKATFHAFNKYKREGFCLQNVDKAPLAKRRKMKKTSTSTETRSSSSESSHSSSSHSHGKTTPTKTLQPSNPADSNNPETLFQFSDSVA
Sequence of Glycogen synthase kinase-3 (Homo sapiens) (P49840 whole entry, looked up): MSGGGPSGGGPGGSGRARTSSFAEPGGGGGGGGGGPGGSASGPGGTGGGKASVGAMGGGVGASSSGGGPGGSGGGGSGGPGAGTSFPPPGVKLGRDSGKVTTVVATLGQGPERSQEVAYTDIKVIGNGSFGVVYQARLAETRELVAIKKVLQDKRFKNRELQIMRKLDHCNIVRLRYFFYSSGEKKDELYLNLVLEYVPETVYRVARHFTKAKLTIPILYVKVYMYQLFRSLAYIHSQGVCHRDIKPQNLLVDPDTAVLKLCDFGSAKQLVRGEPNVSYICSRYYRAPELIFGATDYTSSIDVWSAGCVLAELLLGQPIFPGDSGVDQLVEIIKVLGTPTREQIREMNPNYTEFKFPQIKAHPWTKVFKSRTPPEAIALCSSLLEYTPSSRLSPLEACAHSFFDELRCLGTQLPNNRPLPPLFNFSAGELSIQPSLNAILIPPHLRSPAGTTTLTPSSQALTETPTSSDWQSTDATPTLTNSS
Sequence of Glycogen synthase kinase-3 (Homo sapiens) (P49841 whole entry, looked up): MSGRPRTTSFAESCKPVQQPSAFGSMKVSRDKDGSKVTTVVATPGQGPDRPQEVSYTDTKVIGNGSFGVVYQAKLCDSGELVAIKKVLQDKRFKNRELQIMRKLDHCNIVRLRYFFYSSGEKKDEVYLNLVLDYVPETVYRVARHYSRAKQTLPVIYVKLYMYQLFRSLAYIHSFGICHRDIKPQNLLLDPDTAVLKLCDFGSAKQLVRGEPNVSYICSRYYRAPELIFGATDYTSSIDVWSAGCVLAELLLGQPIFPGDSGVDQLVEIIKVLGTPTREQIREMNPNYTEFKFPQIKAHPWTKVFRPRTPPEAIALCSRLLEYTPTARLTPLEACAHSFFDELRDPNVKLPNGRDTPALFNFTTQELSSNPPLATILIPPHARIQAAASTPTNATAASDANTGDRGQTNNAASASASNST
Sequence of Tyrosine-protein kinase Lck (Homo sapiens) (P06239 2-509 limits assumed): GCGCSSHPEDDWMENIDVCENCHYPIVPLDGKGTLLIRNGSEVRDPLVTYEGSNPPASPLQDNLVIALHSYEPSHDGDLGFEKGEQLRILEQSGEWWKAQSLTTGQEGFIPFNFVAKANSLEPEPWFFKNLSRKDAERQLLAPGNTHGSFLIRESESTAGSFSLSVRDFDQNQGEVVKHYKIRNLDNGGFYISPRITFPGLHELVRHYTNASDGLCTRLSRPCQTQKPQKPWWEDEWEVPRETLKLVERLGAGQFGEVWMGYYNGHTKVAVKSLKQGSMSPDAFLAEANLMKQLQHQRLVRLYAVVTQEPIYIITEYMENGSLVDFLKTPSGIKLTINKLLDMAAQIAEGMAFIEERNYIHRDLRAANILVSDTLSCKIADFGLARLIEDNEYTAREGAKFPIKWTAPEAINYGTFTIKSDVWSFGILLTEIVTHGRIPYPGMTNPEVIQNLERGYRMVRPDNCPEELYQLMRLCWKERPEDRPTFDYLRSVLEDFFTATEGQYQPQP
Sequence of Cyclin-dependent kinase 5 (Homo sapiens) (Q00535 whole entry, looked up): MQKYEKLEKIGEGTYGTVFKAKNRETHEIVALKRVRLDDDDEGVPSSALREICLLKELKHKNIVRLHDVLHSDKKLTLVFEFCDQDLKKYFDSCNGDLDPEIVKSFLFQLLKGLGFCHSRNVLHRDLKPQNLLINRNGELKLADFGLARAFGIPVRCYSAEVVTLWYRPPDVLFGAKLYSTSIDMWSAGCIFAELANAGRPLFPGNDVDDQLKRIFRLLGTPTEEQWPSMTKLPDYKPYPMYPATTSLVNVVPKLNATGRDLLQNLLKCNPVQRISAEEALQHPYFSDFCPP

The compound `O=C(O)c1cnc2ccc(Cl)cc2c1O` returned an Activity in test [1] of 75%.

`O=C(O)c1cnc2ccc(Br)cc2c1O` yielded an Activity in test [1] of 76%. The same measure, in the same setting: to `Cc1ccc2ncc(C(=O)O)c(O)c2c1` belongs 100%; to `COc1cc(OC)c2ncc(C(=O)O)c(O)c2c1`, 99%. Still for that read-out and setting: to `Cc1cc(C)c2c(c1)c(=O)c(C(=O)O)cn2C` belongs 102%.

`CCc1cccc2c(O)c(C(=O)O)cnc12` yielded an Activity in test [1] of 86%. On the same count and under the same terms, to `CN(C)c1ccc2ncc(C(=O)O)c(O)c2c1` belongs 75%; to `O=C(O)c1cnc2c(Cl)cc(Cl)cc2c1O`, 64%. The same measure, in the same setting: then `COc1cccc2c(O)c(C(=O)O)cnc12`, with 92%.

As to `O=C(O)c1cnc2cc3c(cc2c1O)OCCO3`, the Activity in test [1] came to 81%. The same measure, in the same setting: to `CC(=O)c1ccc2ncc(C(=O)O)c(O)c2c1` belongs 100%; to `O=C(O)c1cnc2ccccc2c1O`, 103%. Turning to `Cc1c(Cl)ccc2c(O)c(C(=O)O)cnc12`, the IC50 (commonly the concentration needed to halve the response being measured) against Casein kinase II [2] was 2000 nM. The Activity in test [1] turned out to be 15%. With `Cc1ccc2c(O)c(C(=O)O)cnc2c1C`, the IC50 against Casein kinase II [2] was at least 33000 nM. The same compound displayed an Activity in test [1] of 56%. `O=C(O)c1ccc2c(O)c(C(=O)O)cnc2c1` registered an Activity in test [1] of 74%. Same read-out and setting: then `Cn1cc(C(=O)O)c(=O)c2ccccc21`, with 106%; and `O=C(O)c1cnc2c(Cl)cccc2c1O`, with 37%; and `O=C(O)c1cnc2c(Cl)c(Cl)ccc2c1O`, with 12.5%. `O=C(O)c1cnc2c(C(=O)O)cccc2c1O` returned an Activity in test [1] of 73%.

`CC(C)Oc1cccc2c(O)c(C(=O)O)cnc12` returned an Activity in [1] of 93%.

`O=C(O)c1cnc2ccc(F)cc2c1O` yielded an Activity in [1] of 72%.

Compound `Cc1ccc(C)c2c(O)c(C(=O)O)cnc12` displayed an Activity in [1] of 32%. Turning to `O=C(O)c1cnc2cc(C(F)(F)F)ccc2c1O`, the Activity in test [1] was found to be 78%. The same measure, in the same setting: then `CCCCc1ccc2ncc(C(=O)O)c(O)c2c1`, with 87%; and `CCOc1ccc2ncc(C(=O)O)c(O)c2c1`, with 107%; and `O=C(O)c1cnc2ccc(I)cc2c1O`, with 85%. The compound `O=C(O)c1cnc2ccc(Oc3ccccc3)cc2c1O` showed an Activity in test [1] of 89%. Still for that read-out and setting: to `Cc1cc(C)c2ncc(C(=O)O)c(O)c2c1` belongs 63%.

Consider `CC1COc2c(N3CCN(C)CC3)c(F)cc3c(=O)c(C(=O)O)cn1c23` (stereo not given), for which, in test [1], the Activity is 100%. Still for that read-out and setting: then `O=C(O)c1cnc2cc(Cl)cc(Cl)c2c1O`, with 70%; and `COc1ccc2ncc(C(=O)O)c(O)c2c1`, with 101%. Still for that read-out and setting: to `CCOc1cccc2c(O)c(C(=O)O)cnc12` belongs 103%. On the same count and under the same terms, to `O=C(O)c1cnc2c(F)cccc2c1O` belongs 70%.

As for `O=C(O)c1cnc2c(ccc3ccccc32)c1O`, the Activity in test [3] was 78%; in test [4] it was 89%; in test [5], over 50%; in test [6], 85%; in test [7] it was 80%; in test [8] it was over 50%. Further, the Activity in [9] amounted to 25%; in [1], 4.5%; in test [11] it was 81%. Further, on Casein kinase II [2], half-maximal inhibition (IC50) required 1000 nM. Moreover, the Ki (in general, the equilibrium dissociation constant of an inhibitor or competing ligand from its target) at Casein kinase II [10] was determined as 280 nM. `O=C(O)c1cnc2c(Br)cccc2c1O` yielded an Activity in test [1] of 42%. The compound `Cc1ccc2c(c1)c(=O)c(C(=O)O)cn2C` gave an Activity in [1] of 100%. On to `O=C(O)c1ccc2ncc(C(=O)O)c(O)c2c1`, for which the Activity in test [1] is 91%. Still for that read-out and setting: then `CC1COc2c(F)c(F)cc3c(=O)c(C(=O)O)cn1c23` (stereo not given), with 88%. The same measure, in the same setting: then `Cc1cccc2c(O)c(C(=O)O)cnc12`, with 74%. On the same count and under the same terms, then `CCCOc1ccc2ncc(C(=O)O)c(O)c2c1`, with 80%. As for `O=C(O)c1c[nH]c2c(Cl)c(Cl)ccc2c1=O`, at Casein kinase II [2], it took 800 nM to reach half-maximal inhibition (IC50). For the compound `CC(C)c1cccc2c(O)c(C(=O)O)cnc12`, the Activity in [1] is 95%.

Take `O=C(O)c1cnc2c(Cl)cc(Cl)c(Cl)c2c1O`: the Activity in test [3] is 85%; in [4] it was 71%; in [5], over 50%; in [6] it was 35%; in test [7], 87%; in test [8], over 50%. In addition, the values for the Activity in test [9], in [1] and in [11] were 11%, 2.6% and 74%, respectively. For the same compound, on Casein kinase II [2], the IC50 stood at 300 nM. The Ki on Casein kinase II [10] is 60 nM.
